# Target: T1, N-acylethanolamine-hydrolyzing acid amidase (Rattus norvegicus, UniProt Q5KTC7)
# T1 sequence (Q5KTC7 whole entry): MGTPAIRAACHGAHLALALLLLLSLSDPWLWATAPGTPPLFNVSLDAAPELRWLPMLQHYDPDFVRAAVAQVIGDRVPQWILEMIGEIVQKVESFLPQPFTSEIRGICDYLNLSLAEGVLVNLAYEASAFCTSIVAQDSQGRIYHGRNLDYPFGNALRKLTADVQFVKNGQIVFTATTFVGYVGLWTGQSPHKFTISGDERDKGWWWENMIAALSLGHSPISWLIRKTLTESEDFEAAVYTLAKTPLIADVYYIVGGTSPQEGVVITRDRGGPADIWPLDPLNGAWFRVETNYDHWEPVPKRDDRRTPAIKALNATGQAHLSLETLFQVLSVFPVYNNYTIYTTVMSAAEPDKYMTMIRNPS
# Test: Inhibition of NAAA in Sprague-Dawley rat lung assessed as inhibition of hydrolysis of 10-cis-heptadecenoylethanolamide by UPLC/MS method
# Method in brief: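 Native NAAA enzyme prepared from rat lungs, not a recombinant construct. The substrate, 10-cis-heptadecenoylethanolamide, is an unnatural fatty acid ethanolamide. Inhibition of its hydrolysis was measured, and the median inhibitory concentration (IC50) was reported.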
row,IC50 [nM],Structure (SMILES)
1,24,Cc1ccc(-c2ccc(COC(=O)N[C@H]3C(=O)O[C@H]3C)cc2)cc1
2,15,C[C@@H]1OC(=O)[C@@H]1NC(=O)OCC#Cc1ccccc1
3,28,"C[C@@H]1OC(=O)[C@@H]1NC(=O)OCc1ccc(-c2ccc(C(F)(F)F)cc2)cc1 [US9353075, 44]"
